The list is not random: actives were taken first. Their share in the collection is about 1.9%.
APP 5UTR inh: APP translation inhibition. inhibition, % at 2 µM. SH-SY5Y APP 5'UTR-luciferase reporter, luminescence. 190,000 tested, 0.82% active;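 active means inhibition above a set limit, derived from the sample mean plus 3 SD, cut at about 45% in these data; inconclusive means one replicate passes the limit while the other fails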
697 NFkB inh: lowers PMA/ionomycin-induced NF-kB signal in 697 B cells. 697 B-cell NF-kB luciferase reporter, 16 h. inhibition, % at 4 µM. 330,000 tested, 0.33% active; in the data active means inhibition above about 35%
Jurkat NFkB inh: lowers PMA/ionomycin-induced NF-kB signal in Jurkat cells. PMA/ionomycin-induced NF-kB luciferase reporter, luminescence. inhibition, % at 4 µM. 330,000 tested, 0.53% active; in the data active means inhibition above about 50%
Lipid droplet: modulators of hepatic lipid droplet formation. AML12 mouse hepatocytes, oleate lipid droplets, BODIPY imaging. inhibition, % at 6.5 µM. 240,000 tested, 0.4% active. AID 1656;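 active means lipid droplet intensity inhibited by at least 50%, with more than 500 cells counted; inconclusive means wells with under 300 cells, treated as cytotoxic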
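Assay system: AML12 mouse liver cells | Compound: 6.5 µM single-point dosing | Schedule: Overnight exposure | Technique: Fluorescence imaging, 20x objective, two fields per well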
aSyn 5UTR inh: MLPCN primary screen, SNCA 5' untranslated region; alpha-synuclein 5'UTR reporter, inhibitor activity; inhibition, % (tested at 7.5 µM); 300,000 tested, 0.82% active; AID 1813; in the data active means inhibition above about 60%; inconclusive means no clear call, values can overlap the other calls;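 further: H4 neuroglioblastoma cells stably carrying SNCA 5'UTR luciferase fusion; 0% = DMSO wells and 100% = positive control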
TAG inh: inhibitors of triacylglycerol accumulation. H9c2 cells, Nile Red lipid (TAG) fluorescence; cells loaded with 200 µM oleic acid. inhibition, % at 12.5 µM. 230,000 tested, 0.66% active;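 active means pattern-corrected inhibition of lipid staining of at least 50% with the nuclear-stain viability signal not falling by more than 50%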;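 further: 0% = DMSO wells and 100% = triacsin C control wells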
Jurkat NFkB conf: lowers PMA/ionomycin-induced NF-kB signal in Jurkat cells. shares compounds with Jurkat NFkB inh. Jurkat NF-kB luciferase, 16 h. inhibition, % at 4 µM. 2,700 tested, 27% active. AID 435020;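 active means inhibition reaching about 45% at 4 µM in either replicate, limit read from the data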;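 further: plate controls were PMA/ionomycin stimulated DMSO wells for no effect and unstimulated DMSO wells for full effect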
697 NFkB conf: lowers PMA/ionomycin-induced NF-kB signal in 697 B cells; shares compounds with 697 NFkB inh; 697 B-cell NF-kB luciferase, 16 h; inhibition, % at 4 µM; 2,000 tested, 35% active; AID 449746; in the data active means inhibition mostly above about 28%, no sharp cut-off; inactive means mostly below about 22%
Starred values were filed as active, the others as inactive; i = inactive; ? = inconclusive; . = not tested or not shown.

SMILES	APP 5UTR inh	697 NFkB inh	Jurkat NFkB inh	Lipid droplet	aSyn 5UTR inh	TAG inh	Jurkat NFkB conf	697 NFkB conf
O=C(NC(Cc1c[nH]c2ccccc12)C(=O)Nc1ccc(F)c([N+](=O)[O-])c1)c1cccs1 (stereo unspecified)	43	i	-44	13	0	.	.	-265
O=C(Cc1csc(NC(=O)Nc2cccc(Cl)c2)n1)NC1CCCC1	.	-9	12	.	-60	-1	.	.
CC(=O)Nc1nc(C2COc3ccccc3O2)cs1 (stereo unspecified)	-168	-187	-101	-9	-20	.	.	.
COc1cc2c(cc1NC(=O)c1ccc(C(C)(C)C)cc1)CCCC2	2	i	-61	.	-14	30	.	-486
c1ccc(-c2ccc(-c3nc(-c4ccccn4)no3)cc2)cc1	46*	39*	77*	-6	147*	.	81*	36*
COc1ccc(NC(=O)NCCC2=CCCCC2)cc1	-53	-151	-107	-14	-131	-4	.	.
N#Cc1ccc(C(=O)Nc2ccc3ccccc3c2)cc1	.	-200	-177	-17	-42	.	-133	.
Nc1c(C(=O)Nc2ccccc2)nnn1-c1ccc2c(c1)OCCO2	.	-234	-157	14	13	.	-100	.
Cc1cc(C(=O)COC(=O)c2ccccc2O)c(C)n1CC1CCCO1 (stereo unspecified)	.	52*	74*	.	.	-5	86*	43*
Cc1cc(/C=C2\Sc3ccccc3N2C)cc(C)[n+]1CC1CCCO1 (stereo unspecified)	-4	36*	97*	-103	.	.	41	0
ClC1=C(Cl)C(Cl)=C(Cl)C1=C/C=C/c1ccccc1	.	-275	55*	40	113*	127	-14	-26
CC(C)c1ccc2oc(-c3ccc(N)cc3)nc2c1	-125	-472	-225	.	48	.	-144	-400
Cc1ccc(C(=O)Nc2sc(C)c(-c3ccccc3)c2C(N)=O)cc1[N+](=O)[O-]	-54	-415	-20	1	-81	34	.	-99
CCn1c(C)cc(C(=O)COC(=O)c2ccccc2[N+](=O)[O-])c1C	.	41*	59*	.	.	5	94*	47*
O=C(Nc1ncc(Cc2ccccc2)s1)c1cccs1	-194	-326	-173	.	21	-1	-116	-248
O=C(Nc1ccc2oc(-c3ccccc3Cl)nc2c1)c1ncn[nH]1	-60	-288	-101	15	-153	.	.	-194
COc1ccc(-c2ccc3sc4ccccc4c(=O)c3c2)cn1	.	-301	-202	.	-81	-12	-127	-255
CSc1ccc(NC(=O)Nc2cc(C)ccn2)cc1	.	-318	-150	3	-19	.	-86	-204
CCN(CC)c1ccc(/C=C/c2cccc[n+]2C)c(OC)c1	.	75*	94*	-144	?	.	78*	88*
O=C(Nc1ccc(N2CCCCCC2)cc1)c1ccc[nH]1	.	-110	-199	.	.	-3	-37	.
Cc1ccc(C(=O)/C=C/Nc2ccc3c(c2)OCO3)cc1	-95	-376	-205	.	-182	3	-23	-76
Nc1nc2c(-c3ccc(Br)cc3)nnn2c2ccccc12	.	-258	-152	2	-25	.	-126	-249
O=C(Nc1ccccc1)c1cc2ccc3ccccc3c2s1	.	12	-151	-22	-90	11	-65	.
Brc1ccc(-c2cn3ccccc3n2)cc1	.	-264	-181	0	-6	4	-117	-265
O=c1c2c3c(sc2nc2n1N=C(c1cccs1)CS2)CCCC3	-13	-313	-195	.	-166	.	-63	-120
SMILES	APP 5UTR inh	697 NFkB inh	Jurkat NFkB inh	Lipid droplet	aSyn 5UTR inh	TAG inh	Jurkat NFkB conf	697 NFkB conf
Cc1ccc(-c2nc3cc(C)ccc3o2)cc1	-175	-308	-175	16	73*	11	-98	-292
O=c1oc2ccccc2cc1-c1nc2c(s1)CCCC2	-188	-305	-165	.	?	.	-79	-369
Cc1cc(-c2cc(C(=O)NCc3ccccc3)on2)nc(S(C)(=O)=O)n1	.	51*	52*	.	-23	19	34	42*
N#Cc1c(NC(=O)c2ccccc2)sc2c1CCCCC2	-198	-280	-179	-6	-16	.	-138	-237
CCOC(=O)[C@@H]1[C@H]2COc3cc(OC)ccc3[C@H]2N2C(=O)N(c3ccc(C(F)(F)F)cc3)C(=O)[C@]12C	.	-16	7	.	.	10	.	.
COc1cc(N2CCCC2)c(OC)cc1/C=C(/C#N)c1ccc(Br)cc1	8	2	-14	2	13	.	.	.
C/C(=N/Nc1ccccc1[N+](=O)[O-])c1ccc([N+](=O)[O-])cc1	.	-5	-8	12	-2	.	.	.
CC(C)(C)c1ccc2c(c1)C(=O)c1ccccc1C2=O	-163	-358	-206	0	-29	.	-125	-288
CCCCCOC(=O)c1[nH]c2c(c1C)C(=O)CC(c1ccco1)C2 (stereo unspecified)	95*	-322	67*	?	54	41	49*	7
O=C(Cc1cccs1)Nc1nc2c(s1)CCCC2	-80	i	-152	-2	-97	.	-60	i
CC(C)(C)c1nc(SCC(=O)Nc2nc3c(s2)CCCC3)c2ccccc2n1	-4	i	-31	.	41	.	.	i
N#CCCCC#Cc1ccc2c(c1)COc1c3ccccc3nn1-2	.	-442	-193	.	77*	-15	-55	-381
CCN(CC)c1ccc(C(=O)Nc2cccc(F)c2)cc1	-181	-293	-221	0	-77	.	-144	-294
Cc1cccc(/C(N)=N/OC(=O)c2ccc(F)cc2)c1	-113	-251	-125	33	-141	.	.	-143
Cn1nc(C(C)(C)C)cc1C(=O)NCc1ccc(N2CCCC2=O)cc1	-16	42*	66*	-96	-13	.	66*	57*
Cc1ccnc(NC(=O)Nc2ccc(F)cc2)c1	-84	-289	-163	14	-86	.	-91	-142
O/N=C(/CCc1ccccc1)c1ccc2c(c1)OCCO2	-58	-57	-58	1	-120	-11	.	.
CC(=O)NC12CC3CC(C1)CC(C(=O)OCC(=O)c1cc(C)n(C)c1C)(C3)C2	.	-144	-162	.	.	2	-62	.
Cc1cc(N2CCCCC2)n2ncc(-c3ccccc3)c2n1	-217	i	-185	0	56	7	-63	-418
CCn1c(/C=C/c2c[nH]c3ccccc23)nc2ccccc2c1=O	-182	-232	-266	-8	-176	-5	-37	.
O=C(CN1CCCC1)Nc1cccc(Cl)c1Cl	.	9	-7	-12	-11	3	.	.
CC(=O)c1sc(NC(=O)c2ccco2)nc1-c1ccccc1	-28	-63	-14	.	-115	-7	.	.
Cc1ccc(-c2cc(-c3ccccc3)no2)cc1	.	-426	-203	.	-22	-5	-149	-362

High-throughput results as filed in PubChem.
